Test results as given in ChEMBL document CHEMBL3526116, “Toxicological evaluation of acyl glucuronides of nonsteroidal anti-inflammatory drugs using human embryonic kidney 293 cells stably expressing human UDP-glucuronosyltransferase and human hepatocytes” (Drug Metab Dispos, 2011).

Experiments:
HEK293 [1] = experiment: Cytotoxicity against HEK293 cells expressing UGT1A3 assessed as decrease in cell viability at 1 mM measured at 24 hrs by MTT assay; type: ADME, cell-based; conditions: human, hek293, 24 h, 1000 µM
HEK293 [2] = experiment: Cytotoxicity against HEK293 cells expressing UGT1A4 assessed as decrease in cell viability at 1 mM measured at 24 hrs by MTT assay; type: ADME, cell-based; conditions: human, hek293, 24 h, 1000 µM
HEK293 [3] = experiment: Cytotoxicity against HEK293 cells expressing UGT assessed as decrease in cell viability at 1 mM measured up to 72 hrs by MTT assay; type: ADME, cell-based; conditions: human, hek293, 72 h, 1000 µM
Method in brief: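 Mock and UGT1A3/UGT1A4 stable HEK293 cells given drug for up to 72 h; viability measured by WST-8-based MTT assay.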

HEK293 [4] = experiment: Genotoxicity in HEK293 cells expressing UGT1A3 assessed as DNA strand breaks at 1 mM after 24 hrs by comet assay; type: toxicity, cell-based; conditions: human, hek293, 24 h, 1000 µM
Method in brief: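 Alkaline comet assay: HEK/UGT1A3 cells seeded 24 h before, treated 24 h in DMEM with 0.5% FBS (vehicle 0.1% DMSO; MMS 0.1 mM positive control). Cells embedded in LMP agarose, lysed 1 h at 4°C at pH 10, unwound 30 min in NaOH/EDTA, electrophoresed 300 mA 20 min, ethidium-stained; tail moment scored on 150-180 comets over >3 experiments, median (IQR).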

HEK293 [5] = experiment: Genotoxicity in HEK293 cells expressing UGT1A3 assessed as DNA strand breaks at 0.1 mM after 24 hrs by comet assay; type: toxicity, cell-based; conditions: human, hek293, 24 h, 100 µM
Method in brief: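 HEK293 cells stably expressing UGT1A3, seeded 24 h before treatment and exposed 24 h in 0.5% FBS DMEM (vehicle 0.1% DMSO). Alkaline comet assay: low-melting agarose embedding, lysis pH 10 for 1 h at 4°C, 30 min unwinding in NaOH/EDTA, electrophoresis 300 mA for 20 min, ethidium bromide stain. Tail extent moment scored on 150-180 cells over more than 3 experiments, median (IQR).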

Row | SMILES | Activity (HEK293 [1]) | also measured
1 | O=C(O)c1ccccc1O [SALICYLIC ACID] | Non-toxic | Activity (HEK293 [2]): Non-toxic; Activity (HEK293 [3]): Non-toxic
2 | CC(C)(Oc1ccc(Cl)cc1)C(=O)O [CLOFIBRIC ACID] | Non-toxic | Activity (HEK293 [2]): Non-toxic; Activity (HEK293 [3]): Non-toxic; Activity (HEK293 [4]): Toxic
3 | COc1ccc2c(c1)c(CC(=O)O)c(C)n2C(=O)c1ccc(Cl)cc1 [INDOMETHACIN] | Non-toxic | 
4 | Cc1cccc(Nc2ccccc2C(=O)O)c1C [MEFENAMIC ACID] | Non-toxic | 
5 | COS(C)(=O)=O [METHANESULFONIC ACID METHYL ESTER] |  | Activity (HEK293 [5]): Toxic
6 | CC(C(=O)O)c1ccc(-c2ccccc2)c(F)c1 (centres undefined) [FLURBIPROFEN] | Non-toxic | 
7 | NS(=O)(=O)c1cc(C(=O)O)c(NCc2ccco2)cc1Cl [FUROSEMIDE] | Non-toxic | 
8 | CCCN(CCC)S(=O)(=O)c1ccc(C(=O)O)cc1 [PROBENECID] | Non-toxic | 
9 | O=C(O)c1cccnc1Nc1cccc(C(F)(F)F)c1 [NIFLUMIC ACID] | Non-toxic | 
